Published values gathered from unrelated publications.
SLC22A6: Solute carrier family 22 member 6 (SLC22A6, Homo sapiens, UniProt Q4U2R8)
TDP1: Tyrosyl-DNA phosphodiesterase 1 (TDP1, Homo sapiens, UniProt Q9NUW8)
MAOA: Amine oxidase [flavin-containing] A (MAOA, Homo sapiens, UniProt P21397)
LDHA: L-lactate dehydrogenase A chain (LDHA, Homo sapiens, UniProt P00338)
Rhomboid protease AarA: Rhomboid protease AarA (Providencia stuartii, UniProt P46116)
MAP3K7: Mitogen-activated protein kinase kinase kinase 7 (MAP3K7, Homo sapiens, UniProt O43318)
PRMT3: Protein arginine N-methyltransferase 3 (PRMT3, Homo sapiens, UniProt O60678)
PDE7A: High affinity 3',5'-cyclic-AMP phosphodiesterase 7A (PDE7A, Homo sapiens, UniProt Q13946)
NTRK1: High affinity nerve growth factor receptor (NTRK1, Homo sapiens, UniProt P04629)
GSR: Glutathione reductase, mitochondrial (GSR, Homo sapiens, UniProt P00390)
PTPN1: Tyrosine-protein phosphatase non-receptor type 1 (PTPN1, Homo sapiens, UniProt P18031)
RIPK2: Receptor-interacting serine/threonine-protein kinase 2 (RIPK2, Homo sapiens, UniProt O43353)
PRMT5: Protein arginine N-methyltransferase 5 (PRMT5, Homo sapiens, UniProt O14744)

| Structure (SMILES) | target | observed | action | technique | pH | notes | IC50 [µM] |
| --- | --- | --- | --- | --- | --- | --- | --- |
| O=C(O)CCc1nc(-c2ccccc2)c(-c2ccccc2)o1 | SLC22A6 | transporter uptake | inhibitor | – | – | – | 0.891 |
| COc1cc2c(OC)nc3c4cc5c(cc4cc(OCCCN(C)C)c3c2cc1OC)OCO5 | TDP1 | enzyme activity | inhibitor | – | – | – | 5.5 |
| O=C1C[C@@H](c2cc(O)cc(O)c2)Oc2cc(O)ccc21 | MAOA | enzyme activity | inhibitor | – | – | – | 13.6 |
| CCN(CC)CCCOc1cc2cc3c(cc2c2nc(OC)c4cc(OC)c(OC)cc4c12)OCO3 | TDP1 | enzyme activity | inhibitor | – | – | – | 5.5 to 13 |
| Cc1nc2ccc(NC(=O)CCNC(=O)CCCc3ccc(CC(C(=O)O)C(=O)O)cc3)cc2s1 | LDHA | enzyme activity | inhibitor | – | – | – | 1.2 |
| O=c1oc(Cl)c(Cl)c2ccccc12 | Rhomboid protease AarA | enzyme activity | inhibitor | – | – | – | 54 |
| C[C@@H]1C[C@H]2O[C@@H]2CC/C=C/C(=O)Cc2cc(O)cc(O)c2C(=O)O1 | MAP3K7 | enzyme activity | inhibitor | ATP luminescence | – | – | > 10 |
| Nc1ncnc2c1ncn2[C@@H]1O[C@H](CSCCNC(=O)Nc2ccc(F)cc2)[C@@H](O)[C@H]1O | PRMT3 | enzyme activity | inhibitor | fluorescence | – | – | 2 |
| COc1ccc(C2=NN(C3CCCCCC3)C(=O)[C@@H]3CC=CC[C@H]23)cc1-c1ccc(C(N)=O)cc1 (relative stereo) | PDE7A | enzyme activity | inhibitor | – | – | – | > 10 |
| COc1cc(C[C@H]2C(=O)OC[C@@H]2Cc2ccc(OC)c(OC)c2)ccc1O | Cone cGMP-specific 3',5'-cyclic phosphodiesterase subunit alpha' (PDE6C, Homo sapiens, UniProt P51160) | enzyme activity | inhibitor | – | – | – | > 20 |
| O=C(c1ccc(O)cc1O)[C@H](O)[C@@H](O)c1ccc(O)cc1 | MAOA | enzyme activity | inhibitor | – | – | – | 0.62 |
| CCOc1ccc2c(-c3cc(C)nc(Nc4cc(OC)cc(C(F)(F)F)c4)n3)cnn2n1 | Homeodomain-interacting protein kinase 3 (HIPK3, Homo sapiens, UniProt Q9H422) | enzyme activity | inhibitor | – | – | – | > 10 |
| COc1cc2c(OC)nc3c4cc5c(cc4cc(OCCCN4CCC(N6CCCCC6)CC4)c3c2cc1OC)OCO5 | TDP1 | enzyme activity | inhibitor | – | – | – | 11 |
| CCOCc1nc(O)c(-c2nnc(Cc3ccc(Cl)cn3)o2)c(O)c1-c1c(OC)cccc1OC | Histamine H2 receptor (HRH2, Homo sapiens, UniProt P25021) | ligand displacement | – | radioligand | – | – | > 30 |
| CCn1ncc2c1-c1cnc(N)c(c1)O[C@H](C)c1cc(F)ccc1-c1nn(C)nc1C2 | NTRK1 | enzyme activity | inhibitor | – | – | – | 0.26 |
| Nc1ncnc2c1ncn2[C@@H]1O[C@H](CSCCNC(=O)NCc2ccc(F)cc2)[C@@H](O)[C@H]1O | PRMT3 | enzyme activity | inhibitor | fluorescence | – | – | 5.9 |
| N#Cc1ccc(COc2cccc(C3CCN(Cc4nc5ccc(C(=O)O)cc5n4C[C@@H]4CCO4)CC3)n2)c(F)c1 | Glucagon-like peptide 2 receptor (GLP2R, Homo sapiens, UniProt O95838) | cAMP | antagonist | – | – | – | 3.6 |
| C[C@@H]1C[C@@H](O)/C=C/C=C\CC(=O)Cc2c(Cl)c(O)cc(O)c2C(=O)O1 | MAP3K7 | enzyme activity | inhibitor | ATP luminescence | – | – | > 10 |
| C[C@@H](N)COc1ccc(-c2cnc3ccc(N[C@H](C)c4cccc(F)c4)nn23)cc1 | NTRK1 | enzyme activity | inhibitor | – | – | – | 0.0044 |

| Structure (SMILES) | target | observed | action | technique | pH | notes | IC50 [µM] |
| --- | --- | --- | --- | --- | --- | --- | --- |
| COc1cc2c(OC)nc3c4cc5c(cc4cc(OCCCN4CCCC4)c3c2cc1OC)OCO5 | TDP1 | enzyme activity | inhibitor | fluorescence | – | – | 4.8 |
| Cc1ccc(NC(=O)c2ccc(C)c(C(F)(F)F)c2)cc1C#Cc1nn(C2CCC(O)CC2)c2ncnc(N)c12 (stereo not drawn) | NTRK1 | enzyme activity | inhibitor | radiometric | – | – | > 10 |
| Cc1ccc(C(=O)Nc2ccc(S(=O)(=O)O)c3cc(S(=O)(=O)O)cc(S(=O)(=O)O)c23)cc1NC(=O)c1cccc(NC(=O)Nc2cccc(C(=O)Nc3cc(C(=O)Nc4ccc(S(=O)(=O)O)c5cc(S(=O)(=O)O)cc(S(=O)(=O)O)c45)ccc3C)c2)c1 | P2X purinoceptor 4 (P2RX4, Homo sapiens, UniProt Q99571) | calcium signal | antagonist | – | – | – | 44.2 |
| O=C(Cc1cccs1)N[C@@H]1C(=O)N2C(C(=O)[O-])=C(C[n+]3ccccc3)CS[C@H]12 | Rhomboid protease AarA | enzyme activity | inhibitor | fluorescence | – | – | 18 |
| O=C1NC(=O)/C(=C/c2ccc(OCCNc3nc4c(cnn4C4CCCC4)c(=O)[nH]3)c(F)c2)S1 | PDE7A | enzyme activity | inhibitor | – | – | – | 0.027 |
| O=C(Nc1ccc([N+](=O)[O-])cc1[N+](=O)[O-])c1ccccc1 | MAOA | enzyme activity | inhibitor | – | – | – | 0.126 |
| CSc1ccc(/C=C2/C(C)=C(CC(=O)O)c3cc(F)ccc32)cc1 | PDE7A | enzyme activity | inhibitor | – | – | – | > 100 |
| O=C(/C=C/c1ccc(O)c(O)c1)O[C@@H]1C[C@](O)(C(=O)O)C[C@@H](O)[C@H]1O | LDHA | enzyme activity | inhibitor | – | pH 7.4 | – | > 500 |
| O=C(O)c1ccc(Nc2c(-c3ccc(S(=O)(=O)O)cc3)nc3ccccn23)cc1 | TDP1 | enzyme activity | inhibitor | – | – | – | > 100 |
| COc1cc2c(OC)nc3c4cc5c(cc4cc(OCCCN4CCC(O)CC4)c3c2cc1OC)OCO5 | TDP1 | enzyme activity | inhibitor | – | – | – | 5.5 to 13 |
| CCCCN1/C(=C/C=C(Br)/C=C/C2=[N+](CCCC)c3ccc(Br)cc3C2(C)C)C(C)(C)c2cc(Br)ccc21 | PRMT3 | enzyme activity | inhibitor | radiometric | – | – | 4.09 |
| O=c1oc2c(cc1O)oc(=O)c1cc(O)c(O)c(O)c12 | LDHA | enzyme activity | inhibitor | – | pH 7.4 | – | 104 |
| C[C@H]1Oc2cc(cnc2N)-c2c(nn(C)c2C#N)CN(C)C(=O)c2ccc(F)cc21 | Focal adhesion kinase 1 (PTK2, Homo sapiens, UniProt Q05397) | enzyme activity | inhibitor | radiometric | – | – | 0.004 |
| CN(C)CCCN1c2ccccc2CCc2ccc(Cl)cc21 | GSR | enzyme activity | inhibitor | absorbance | – | – | > 100 |
| CC1=C[C@@]2(C[C@H](C)[C@H]3CC=C(CO)C(=O)[C@@H]3O2)OC1=O | PTPN1 | enzyme activity | inhibitor | – | – | – | 41.1 |
| CNC(=O)c1cc2c(Oc3ccc(NC(=O)C4(C(=O)Nc5ccc(F)cc5)CC4)cc3)ccnc2cc1OC | RIPK2 | enzyme activity | inhibitor | radiometric | – | – | 0.017 |
| O=C(Nc1cccc(NS(=O)(=O)c2ccc3oc4cc([N+](=O)[O-])ccc4c3c2)c1)C1(O)CC1 | LDHA | enzyme activity | inhibitor | – | – | – | 0.757 |
| COc1cc(-c2cc(=O)c3c(O)c(OC)c(O[C@@H]4O[C@H](CO)[C@@H](O)[C@H](O)[C@H]4O[C@@H]4O[C@H](CO)[C@@H](O)[C@H](O)[C@H]4O)cc3o2)ccc1O | LDHA | enzyme activity | inhibitor | – | pH 7.4 | – | 260 |
| O=c1cc(-c2ccc(O)cc2)oc2c([C@@H]3O[C@H](CO)[C@@H](O)[C@H](O)[C@H]3O)c(O)cc(O)c12 | MAOA | enzyme activity | inhibitor | – | – | – | 38.6 |

| Structure (SMILES) | target | observed | action | technique | pH | notes | IC50 [µM] |
| --- | --- | --- | --- | --- | --- | --- | --- |
| CC1=C[C@@]2(C[C@H](C)[C@H]3CC=C(C)C(=O)[C@@H]3O2)OC1=O | PTPN1 | enzyme activity | inhibitor | – | – | – | > 500 |
| CN1CCN(c2ccc(Nc3ncc4cc(C#N)c(=O)n(C5CCCC5)c4n3)cc2)CC1 | Tyrosine-protein kinase Lyn (LYN, Homo sapiens, UniProt P07948) | enzyme activity | inhibitor | – | – | – | 0.0358 |
| Nc1ncnc2c1ncn2[C@@H]1O[C@H](CSCCNC(=O)NC2CCCCC2)[C@@H](O)[C@H]1O | PRMT3 | enzyme activity | inhibitor | fluorescence | – | – | > 100 |
| N=C(NCCCSC[C@H]1O[C@@H](n2cnc3c(NCCCc4ccccc4)ncnc32)[C@H](O)[C@@H]1O)NCC1CCCCC1 | PRMT3 | enzyme activity | inhibitor | fluorescence | – | – | > 100 |
| CC(C)(C)OC(=O)N1CCN(C(=O)C(=O)CC(=O)c2cccc(N(Cc3ccccc3)Cc3ccccc3)c2)CC1 | PTPN1 | enzyme activity | inhibitor | absorbance | pH 7 | – | 9.2 |
| O=C(c1ccccc1)c1ccc2n1CCC2C(=O)O (stereo not drawn) | SLC22A6 | transporter uptake | inhibitor | – | – | – | 0.653 |
| CC1(C)C(/C=C/C=C2/N(CCCc3ccccc3)c3ccc(Cl)cc3C2(C)C)=[N+](CCCc2ccccc2)c2ccc(Cl)cc21 | PRMT5 | enzyme activity | inhibitor | radiometric | – | – | 2.19 |
| CC(C)(C)n1nc(-c2ccc3nc(OC4CC4)ccc3c2)c(C(N)=O)c1N | RIPK2 | cell-free assay | – | – | – | – | 0.2 |
| Nc1ncnc2c1ncn2[C@@H]1O[C@H](CSCCCNC(=O)NCc2ccccc2)[C@@H](O)[C@H]1O | PRMT3 | enzyme activity | inhibitor | fluorescence | – | – | 70 |
| CCS(=O)(=O)N1CC(CC#N)(n2cc(-c3ncnc4[nH]ccc34)cn2)C1 | SLC22A6 | transporter uptake | inhibitor | – | – | – | > 100 |
| COc1cc(/C=C/C(=O)N2CCC(Cc3ccccc3)CC2)ccc1OCc1ccccc1 | MAOA | enzyme activity | inhibitor | fluorescence | – | – | 80.7 |
| CC(C)C[C@H](NC(=O)[C@H]1O[C@@H]1C(=O)O)C(=O)NCCCCN=C(N)N | Cathepsin S (CTSS, Homo sapiens, UniProt P25774) | enzyme activity | inhibitor | – | – | – | 0.00174 |
| C=CC(=O)Nc1cc(Nc2nccc(Nc3cc(Cl)c(F)cc3C(C)(C)O)n2)c(OC)cc1N1CC[C@@H](N(C)C)C1 | NTRK1 | enzyme activity | inhibitor | – | – | with preincubation | > 10 |
| Nc1ncnc2c1ncn2[C@@H]1O[C@H](CSCCNC(=O)Nc2cccc3ccccc23)[C@@H](O)[C@H]1O | PRMT3 | enzyme activity | inhibitor | fluorescence | – | – | 81 |
| Clc1ccc2c(c1)N(CCCN1CCN(CCCc3ccccc3)CC1)c1ccccc1S2 | GSR | enzyme activity | inhibitor | absorbance | – | – | > 100 |
| CCCCN1/C(=C/C=C/c2sc3ccc(Br)cc3[n+]2CCCC)Sc2ccc(Br)cc21 | PRMT3 | enzyme activity | inhibitor | radiometric | – | – | 3.17 |
| COc1cc(/C=C/C(=O)N2CCC(Cc3ccccc3)CC2)ccc1OC1CCCCC1 | MAOA | enzyme activity | inhibitor | fluorescence | – | – | 63.9 |
| Nc1ncnc2c1ncn2[C@@H]1O[C@H](CSCCNC(=O)NCc2ccccc2)[C@@H](O)[C@H]1O | PRMT5 | enzyme activity | inhibitor | radiometric | – | – | < 2.4 |
| CCOC(F)(F)c1nnc2cnc(-c3cnc(OCC(F)(F)F)c(F)c3)cn12 | Sodium channel protein type 1 subunit alpha (SCN1A, Homo sapiens, UniProt P35498) | ion current | inhibitor | patch clamp | – | – | 0.683 |
